The record followed here is ChEMBL document CHEMBL3102749, “Antiprotozoal activity of dicationic 3,5-diphenylisoxazoles, their prodrugs and aza-analogues” (Bioorg Med Chem, 2014).

Experiment [1] relates to Trypanosoma brucei rhodesiense. As to the kind of experiment: Trypanocidal activity against bloodstream form of Trypanosoma brucei rhodesiense STIB900 infected in NMRI mouse assessed as mean survival days at 100 mg/kg, po qd administered for 4 days. Format: functional. The gist of the method: (§1)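 Mice infected with T. b. rhodesiense STIB900 (acute model) dosed once daily for 4 consecutive days, ip (diamidines) or oral (prodrugs). Cure means survival to 60 days post infection without parasitemia relapse. Mean survival days post infection are averaged over all mice, with cured mice counted as >60 days.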

For experiment [2], the system named is Trypanosoma brucei rhodesiense. The experiment can be described thus: Trypanocidal activity against bloodstream form of Trypanosoma brucei rhodesiense STIB900 infected in NMRI mouse assessed as mean survival days at 5 mg/kg, ip qd administered for 4 days. Format: functional. The gist of the method:
as §1

For experiment [3], the system named is Trypanosoma brucei rhodesiense. The experiment can be described thus: Trypanocidal activity against bloodstream form of Trypanosoma brucei rhodesiense STIB900 infected in NMRI mouse assessed as mean survival days at 20 mg/kg, ip qd administered for 4 days. The format is functional. As to conditions: route intraperitoneal. A digest of the protocol:
as §1

Experiment [4] relates to Trypanosoma brucei rhodesiense. As to the kind of experiment: Trypanocidal activity against bloodstream form of Trypanosoma brucei rhodesiense STIB900 infected in NMRI mouse assessed as mean parasitemia relapse day at 5 mg/kg, ip qd administered for 4 days. The format is functional. The following applies: route intraperitoneal. A digest of the protocol:
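Mice infected with STIB900 received 4 consecutive daily intraperitoneal doses, 4 mice per group. The secondary endpoint was mean relapse day post-infection, which separates weaker compounds; mice surviving 60 days without parasitemia relapse were scored as cured.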

In experiment [5] the test system is Trypanosoma brucei rhodesiense. The experiment can be described thus: Trypanocidal activity against bloodstream form of Trypanosoma brucei rhodesiense STIB900 infected in NMRI mouse assessed as decrease in parasitemia at 20 mg/kg, ip qd administered for 4 days measured once per week until 60 days by microscopic analysis. The format is functional, organism-based. The arrangement: dose 20 mg/kg. The gist of the method: (§2)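 Mice infected with T. b. rhodesiense STIB900 received one dose daily for 4 consecutive days, 4 mice per group. Diamidines were given intraperitoneally and prodrugs orally. The primary endpoint was cures per group: a mouse counted as cured if it survived 60 days post-infection without parasitemia relapse.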

In experiment [6] the test system is Trypanosoma brucei rhodesiense. The experiment can be described thus: Trypanocidal activity against bloodstream form of Trypanosoma brucei rhodesiense STIB900 infected in NMRI mouse assessed as decrease in parasitemia at 5 mg/kg, ip qd administered for 4 days measured once per week until 60 days by microscopic analysis. The format is functional, organism-based. The arrangement: dose 5 mg/kg. The gist of the method:
as §2

Calls of active or inactive are those of the source. The rule behind the calls is not given here.

As for `Cl.Cl.N/C(=N\O)c1ccc(-c2cc(-c3cccc(/C(N)=N/O)c3)on2)cc1`, the MSD in experiment [1] was >43.5 days.
As to `COc1cc(C(=N)N)ccc1-c1cc(-c2ccc(C(=N)N)cc2)no1.Cl.Cl`, the MSD in experiment [2] (route intraperitoneal) is >48.75 days; in experiment [3], >50.25 days.
Take `Cl.Cl.Cl.N=C(N)c1cccc(-c2cc(-c3ccc(C(=N)N)cc3Cl)on2)c1`: the Time in experiment [4] was 16 days. For the same molecule, the MSD entry in experiment [2] is “inactive”. Moreover, the outcome in experiment [5] was Active. The MSD in experiment [3] is >60 days.
Turning to `Cl.Cl.N=C(N)c1ccc(-c2cc(-c3cccc(C(=N)N)c3)no2)cc1`, the outcome in experiment [5] was inactive. Also, the MSD in experiment [3] was >29.25 days.
With `Cl.Cl.N/C(=N\O)c1ccc(-c2cc(-c3ccc(/C(N)=N/O)cc3)on2)cc1`, the MSD in experiment [1] is >40.5 days.
As for `Cl.Cl.N=C(N)c1ccc(-c2cc(-c3cccc(C(=N)N)c3)on2)cc1`, the MSD in experiment [2] (route intraperitoneal) is >49.25 days; in experiment [3], >51.25 days.
For `Cl.Cl.N=C(N)c1cccc(-c2cc(-c3cccc(C(=N)N)c3)on2)c1`, the outcome in experiment [6] was inactive. In addition, the figures for the MSD in experiment [2] (route intraperitoneal) and in experiment [3] were 21.75 days and >58 days, respectively.
Consider `COc1ccc(C(=N)N)cc1-c1cc(-c2ccc(C(=N)N)cc2)no1.Cl.Cl`, for which the MSD in experiment [2] (route intraperitoneal) and in experiment [3] was >60 days throughout. For the same molecule, in experiment [5], the result was Active.
Take `COc1ccc(C(=N)N)cc1-c1cc(-c2ccc(C(=N)N)cc2)on1.Cl.Cl`: the MSD in experiment [2] (route intraperitoneal) and in experiment [3] was >60 days each time. Further, in experiment [5], the outcome was Active.
